# Screening results (PubChem BioAssay)
# STAT3 inh: reduces IL-6 driven STAT3 reporter signal. U3A cells, IL-6 STAT3-luciferase reporter, luminescence; host cell line lacks STAT1. inhibition, % at 5.5 µM. 190,000 compounds, 0.89% hits. AID 862;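 active = inhibition above the mean inhibition across all screened compounds plus 3 SD, cut at about 44% in these data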
# STAT3 activator: increases IL-6 driven STAT3 reporter signal | U3A cells, IL-6 STAT3-luciferase reporter, luminescence; 100% = signal with IL-6 EC80 alone | activation (% of control), % at 5.6 µM | 190,000 compounds, 0.91% hits;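 active = activation above the screen-wide mean of compound activation plus 3 SD, cut at about 130% in these data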
#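 Material: human U3A cells carrying STAT3-luciferase construct. Measured by: reporter luminescence signal. Timing: compound 1 h, then IL-6 6 h at 37 °C.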
# STAT1 act: activators of IFN-gamma induced STAT1 signaling; 200,000 compounds, 2.6% hits; NIH 3T3 STAT1-luciferase reporter, luminescence; 100% = IFN-gamma alone, no compound; activation (% of control), % at 5.5 µM; AID 932;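 active = activation above the screen-wide mean activation plus 3 SD, cut at about 130% in these data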
# NF-kB neuron act: raises NF-kB expression in human neuronal cells | AID 1239 | 190,000 compounds, 1.6% hits | NF-kB reporter expression; stronger effect = higher value | fold change at 12.5 µM; in the data active = fold change above about 3.3
# STAT1 blocker: inhibitors of IFN-gamma induced STAT1 signaling; NIH 3T3 STAT1-luciferase reporter, luminescence; inhibition, % at 5.5 µM; 200,000 compounds, 0.35% hits;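 active = inhibition above a set limit, the mean inhibition across all tested compounds plus 3 SD, cut at about 34% in these data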
# APP 5'UTR act: APP 5'UTR luciferase reporter activation; SH-SY5Y APP 5'UTR luciferase reporter, luminescence; zero percent = DMSO vehicle wells; activation, % at 2 µM; 190,000 compounds, 1% hits; AID 1276;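 active = activation above a set limit, based on mean plus 3 SD of controls, cut at about 140% in these data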
# Hits are given with their value; 0 = inactive; - = no result shown. In the library only some 5.1% were active in any assay of this set; here they are far more common.
SMILES,STAT3 inh,STAT3 activator,STAT1 act,NF-kB neuron act,STAT1 blocker,APP 5'UTR act
FC(F)C(F)(F)C1=CC(c2cccs2)=NCCN1,0,0,0,0,0,-
c1csc(CSc2nnc3sc4ccccc4n23)c1,0,0,132.5,0,0,0
Cc1ccccc1C(=O)Nc1ccc(Cl)cn1,0,0,129.0,0,0,0
Cc1cccc(NC(=O)c2cnc3sccn3c2=O)n1,0,0,0,-,0,0
Cc1ccc(-n2c(C)cc(C3=NNC(=NC4CC4)SC3)c2C)cc1C,0,0,0,0,0,154.6
Cc1cc(C(F)F)n2nc(C(=O)NCc3ccccc3F)nc2n1,0,0,0,0,0,0
CC/C(=N\NC(=O)c1csc(C)c1C)c1cccs1,0,0,138,5.2,0,0
COc1cc(/C=N/NS(=O)(=O)c2ccc(C)cc2)ccc1OCc1cccc(C(=O)O)c1,47,0,0,0,72,0
NC(=O)c1ccc(N2CCCCC2)c(N2C(=O)CCC2=O)c1,0,0,0,0,0,0
CCOc1ccc2nc(SCC(=O)N(C)C)[nH]c2c1,0,0,133,0,0,0
COc1ccc(-n2nc([N+](=O)[O-])c(=NCCc3ccc(C)cc3)n2O)cc1,0,0,0,0,0,0
COC(=O)c1cc2sc(Cl)cc2n1CC(=O)NCCC(C)C,0,0,0,0,0,0
CCOc1ccc2ccccc2c1CNCCN1CCOCC1,0,0,0,7.7,0,0
COc1ccc(-n2nc([N+](=O)[O-])c(=NCc3cccnc3)n2O)cc1,0,0,148.8,0,0,0
COC(=O)c1ccc(CN(Cc2ccc(C(=O)OC)o2)C(C)(C)C)o1,0,0,0,0,0,0
Nc1nnc(SCc2coc(-c3ccc(Cl)cc3)n2)s1,0,0,143,0,0,0
Cc1ccc(Cl)c(OCC(=O)Nc2ccc3c(c2)OCCO3)c1,0,0,0,3.84,0,159.5
Cc1cccnc1NC(=O)Cn1nc(-c2ccccc2)oc1=S,0,0,0,4.2,0,170
Clc1cccc(Cl)c1/C=C/c1nc2ccccc2[nH]1,0,0,143,7.2,0,164
Brc1cc2c(cc1Cn1c(-c3cncs3)nc3ccccc31)OCO2,0,0,0,0,0,0
CC(C)=CC(=O)OCc1cc([N+](=O)[O-])cc2c1OCOC2,0,0,138,0,0,0
O=S(=O)(c1ccccc1)c1cnc(-c2ccccc2)nc1N1CCCC1,0,0,146,0,0,0
C/C(=N\NC(=O)c1ccc(N/N=C(\C)c2ccncc2)cc1)c1ccncc1,0,0,0,0,0,0
C(=N\n1cnnc1)/c1nc2ccccc2[nH]1,0,0,0,0,0,0
CC(=O)N1N=C(c2ccccc2)CC1c1cn(C)c2ccccc12 (stereo not drawn),0,0,0,0,0,0
SMILES,STAT3 inh,STAT3 activator,STAT1 act,NF-kB neuron act,STAT1 blocker,APP 5'UTR act
CC(C)OC(=O)CSc1nnc(-c2ccc([N+](=O)[O-])cc2)o1,0,0,0,0,0,0
Cc1nn(Cc2c(F)c(F)c(F)c(F)c2F)c(C)c1NC(=O)c1cccc(COc2ccccc2Cl)c1,0,0,0,0,0,151
CCCCN1CCc2c([nH]c3c(C)cccc23)C1=O,0,0,0,3.5,0,0
COc1ccc(/C=N/NC(=O)c2nonc2C)cc1,0,0,129,0,0,0
COc1ccc(/C(N)=N/OC(=O)c2ccco2)cc1,57,0,0,0,53,182
CC(C)(C)NC(=O)CCCSc1nc2ccccc2s1,0,0,0,0,0,0
CCOc1ccc(C(=O)NCc2cccs2)cc1,0,0,0,0,0,-
O=C(Nc1ccc2oc(-c3ccccc3)nc2c1)c1cccs1,0,0,143,0,0,155
CC(C)c1ccc(C(=O)NC2=NCCS2)cc1,0,0,145,0,0,167
COc1ccc(C(=O)Nc2nc3ccccc3[nH]2)cc1OC,0,0,129,0,0,0
O=C(COC(=O)Cc1ccccc1F)Nc1ccc(SC(F)F)cc1,0,0,0,0,0,0
Cc1cccc(NC(=O)c2cnc3sccn3c2=O)c1C,0,0,135.7,0,0,0
CN1C(N)=NC(=O)/C1=C/c1ccc(OC(F)(F)F)cc1,0,0,0,0,0,0
Cc1cc(C)cc(N(CC(=O)NCC2CCCO2)C(=O)CN2C(=O)COc3ccccc32)c1 (stereo not drawn),0,0,0,0,0,0
COc1ccc(OCC(=O)Nc2nc3ccccc3[nH]2)cc1,0,0,0,0,0,0
CCOC(=O)COc1ccc(S(=O)(=O)NCC2CCCO2)cc1 (stereo not drawn),0,0,0,0,0,0
CC(C)N(Cc1cnn(C)c1)Cc1nc(Cc2ccccc2Cl)no1,0,0,0,0,0,0
CCOC(=O)C(Nc1ccc2ccccc2c1)C(=O)OCC,0,136,0,0,0,0
CCOC(=O)N1CCN(c2nc(C(F)(F)F)nc3c(C)cc(C)cc23)CC1,0,0,0,0,0,0
CC(C)(C)c1ccc(/C=N/Nc2cccc(C(=O)O)c2)cc1,46,0,0,6.9,38,0
COC(=O)c1ccc(C(=O)OC)c(NC(=O)COC(=O)C2CCC(C(C)(C)C)CC2)c1 (stereo not drawn),0,0,0,0,0,0
Cc1cc(SCC(=O)c2ccc3c(c2)OCO3)nc2ccccc12,0,0,0,0,0,0
O=c1[nH]c2ccccc2cc1-c1nnn(-c2ccc(F)cc2)n1,-,-,0,0,0,0
COC(=O)c1ccccc1NC(=O)c1cc(C2CC2)on1,0,0,0,0,0,0
CN(C)S(=O)(=O)c1ccc(C(=O)Nc2nc3ccccc3[nH]2)cc1,0,0,143,0,0,0
SMILES,STAT3 inh,STAT3 activator,STAT1 act,NF-kB neuron act,STAT1 blocker,APP 5'UTR act
Cc1nn(C)cc1/C=N/NC(=S)Nc1ccccc1,0,0,0,3.4,0,0
CN(/N=C/c1cccnc1)c1cnc2ccccc2n1,0,152,172,0,0,170
O=C(Nc1ccccn1)c1ccc(NC(=O)c2ccco2)cc1,0,0,129,0,0,159
CC(C)CNC(=S)Nc1ccc(Oc2ccccc2)cc1,0,0,0,0,0,0
Cn1cnnc1Sc1nc2c(c(=O)n(C)c(=O)n2C)n1C,0,0,0,-,0,0
S=c1[nH]c(-c2ccccc2)cn1/N=C/c1ccccc1Br,0,0,0,0,0,0
CCOC(=O)N1CCN(c2nc(C)cc(C(F)(F)F)n2)CC1,0,0,0,4.9,0,0
CCC(=O)Nc1ccc(NC(=O)c2ccccc2Cl)nc1,0,0,0,0,0,0
O=C(Oc1ccc2cc(Br)ccc2c1)N1CCCCCC1,0,0,131,0,0,0
Cc1ccc(S(=O)(=O)/N=C(/Nc2c(C)n(C)n(-c3ccccc3)c2=O)c2ccc(Cl)cc2)cc1,0,0,0,0,0,0
Cc1ccccc1Nc1ncnc2c1cnn2-c1ccccc1,0,0,130,0,0,0
CCSc1nnc(NC(=O)c2ccc3ccccc3n2)s1,0,0,141.5,0,0,0
CC(C)(C)C1CCc2c(sc(NC(=O)CSc3ncn[nH]3)c2C#N)C1 (stereo not drawn),0,0,0,0,0,0
O=C(NC(=S)Nc1cc(-c2nc3ccccc3[nH]2)ccc1Cl)c1ccc2c(c1)OCO2,0,0,144,0,0,0
